# Assays:
# [1] = molecular target: T1, Glucose-dependent insulinotropic receptor (Homo sapiens, UniProt Q8TDV5); assay: Agonist activity at human GPR119 expressed in CHOK1 cells assessed as cAMP accumulation after 1 hr by ultra LANCE assay; format: functional, cell-based
# T1 sequence (Q8TDV5 whole entry): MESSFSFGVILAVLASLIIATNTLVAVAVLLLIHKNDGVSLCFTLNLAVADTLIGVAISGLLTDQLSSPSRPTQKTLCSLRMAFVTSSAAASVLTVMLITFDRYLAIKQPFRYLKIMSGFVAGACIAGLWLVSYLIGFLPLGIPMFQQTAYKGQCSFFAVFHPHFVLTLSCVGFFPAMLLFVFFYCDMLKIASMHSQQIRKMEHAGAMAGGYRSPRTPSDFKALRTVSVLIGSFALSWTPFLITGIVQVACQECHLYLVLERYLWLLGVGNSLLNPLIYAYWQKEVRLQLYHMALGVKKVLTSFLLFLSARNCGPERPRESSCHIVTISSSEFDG
# Outline: (§1)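 hGPR119-transfected cells were centrifuged and resuspended in cAMP assay buffer (HBSS, 0.1% BSA, 0.5 mM IBMX). They were treated with compounds over a concentration range for 1 h. Eu-cAMP tracer and ULight anti-cAMP lysis solutions were then added, with 1 h at room temperature. LANCE Ultra TR-FRET read, triplicates per concentration. EC50 is the concentration giving 50% cAMP stimulation; %max is relative to GSK-1292263 maximal effect.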
# [2] = molecular target: T2, Glucose-dependent insulinotropic receptor (Homo sapiens) (UniProt Q8TDV5); assay: Agonist activity at human GPR119 expressed in CHOK1 cells assessed as cAMP accumulation after 1 hr by ultra LANCE assay relative to GSK1292263; format: functional, cell-based; outline: as §1
# T2 sequence (whole entry): T1 sequence (Q8TDV5 whole entry)
# Mus musculus [3] = assay: Antidiabetic activity in C57BL/6N mouse assessed as reduction in blood glucose AUC (0 to 120 mins) at 300 mg/kg administered as single dose after 16 hrs of starvation followed by glucose challenge at 4 hrs post dose by OGTT relative to control; format: functional; design: scale not given: the % may be the effect or the level left
# Outline: (§2)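 C57BL/6N mice were fasted 16 h and given a single dose: vehicle (0.5% sodium carboxymethylcellulose, 10 mL/kg), test compounds at 5 or 15 mg/kg, or metformin at 300 mg/kg. A glucose challenge (3 g/kg, oral) followed 4 h later. Blood glucose was read at 0, 15, 30, 60, 90 and 120 min for AUC0–2h. n = 8; mean ± SE versus vehicle.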
# Mus musculus [4] = assay: Antidiabetic activity in C57BL/6N mouse assessed as reduction in blood glucose AUC (0 to 120 mins) administered as single dose after 16 hrs of starvation followed by glucose challenge at 4 hrs post dose by OGTT; format: functional, organism-based; outline: as §2
# Mus musculus [5] = assay: Antidiabetic activity in C57BL/6N mouse assessed as reduction in blood glucose AUC (0 to 120 mins) at 5 mg/kg administered as single dose after 16 hrs of starvation followed by glucose challenge at 4 hrs post dose by OGTT relative to control; format: functional; design: scale not given: the % may be the effect or the level left; outline: as §2
# Mus musculus [6] = assay: Antidiabetic activity in C57BL/6N mouse assessed as reduction in blood glucose AUC (0 to 120 mins) at 15 mg/kg administered as single dose after 16 hrs of starvation followed by glucose challenge at 4 hrs post dose by OGTT relative to control; format: functional; design: scale not given: the % may be the effect or the level left; outline: as §2
SMILES,EC50 [1],%max [2],Activity (Mus musculus [3]),Activity (Mus musculus [4]),Activity (Mus musculus [5]),Activity (Mus musculus [6])
CC(C)(C)OC(=O)N1C[C@@H]2CC[C@H]1C[C@@H]2Nc1ncnc2c(Nc3ccc(C#N)cc3F)ncnc12 (relative stereo),0.049 µM,73.3%,–,–,–,–
CN(C)C(=N)NC(=N)N [METFORMIN],–,–,18.2%,–,–,–
CC(C)(C)OC(=O)N1[C@@H]2CC[C@H]1C[C@H](Nc1ncnc3c(Nc4ccc(S(C)(=O)=O)cc4F)ncnc13)C2,0.452 µM,65.3%,–,–,–,–
CC(C)(C)OC(=O)N1[C@@H]2CC[C@H]1C[C@H](Nc1ncnc3c(Nc4ccc(C#N)cc4F)ncnc13)C2,1.7 µM,58.1%,–,–,–,–
CC(C)(C)OC(=O)N1[C@@H]2CC[C@H]1C[C@@H](Nc1ncnc3c(Nc4ccc(S(C)(=O)=O)cc4F)ncnc13)C2,0.0022 µM,87.5%,–,Dose-dependent effect,6.4%,13.5%
CC(C)(C)OC(=O)N1[C@@H]2CC[C@H]1C[C@@H](Nc1ncnc3c(Nc4ccc(S(C)(=O)=O)cc4)ncnc13)C2,0.044 µM,72.9%,–,–,–,–
CC(C)(C)OC(=O)N1[C@@H]2CC[C@H]1C[C@@H](Nc1ncnc3c(Nc4ccc(C#N)cc4F)ncnc13)C2,0.0081 µM,83.8%,–,Dose-dependent effect,3.5%,8.9%

# The next lines start with results.
EC50 [1],%max [2],SMILES,Activity (Mus musculus [3]),Activity (Mus musculus [4]),Activity (Mus musculus [5]),Activity (Mus musculus [6])
0.345 µM,61.3%,CC(C)(C)OC(=O)N1CCC(Nc2ncnc3c(Nc4ccc(S(C)(=O)=O)cc4)ncnc23)CC1,–,–,–,–
1 µM,53.4%,CC(C)(C)OC(=O)N1CCC(Oc2ncnc3c(Nc4ccc(C#N)cc4F)ncnc23)CC1,–,–,–,–
> 10 µM,31.7%,CC(C)(C)OC(=O)N1C[C@@H]2CC[C@H]1C[C@H]2Nc1ncnc2c(Nc3ccc(C#N)cc3F)ncnc12 (relative stereo),–,–,–,–
0.179 µM,71.8%,CC(C)(C)OC(=O)N1C[C@@H]2CC[C@H]1C[C@@H]2Nc1ncnc2c(Nc3ccc(S(C)(=O)=O)cc3)ncnc12 (relative stereo),–,–,–,–
> 10 µM,36.4%,CC(C)(C)OC(=O)N1[C@@H]2CC[C@H]1C[C@H](Oc1ncnc3c(Nc4ccc(C#N)cc4F)ncnc13)C2,–,–,–,–
0.036 µM,78.9%,CC(C)(C)OC(=O)N1[C@@H]2CC[C@H]1C[C@@H](Oc1ncnc3c(Nc4ccc(C#N)cc4F)ncnc13)C2,–,–,–,–
1.4 µM,47.5%,CC(C)(C)OC(=O)N1[C@@H]2CC[C@H]1C[C@H](Nc1ncnc3c(Nc4ccc(S(C)(=O)=O)cc4)ncnc13)C2,–,–,–,–
0.147 µM,67.2%,CC(C)(C)OC(=O)N1CCC(Nc2ncnc3c(Nc4ccc(C#N)cc4F)ncnc23)CC1,–,–,–,–

# Source: ChEMBL document CHEMBL4229527, “Design and synthesis of novel pyrimido[5,4-d]pyrimidine derivatives as GPR119 agonist for treatment of type 2 diabetes” (Bioorg Med Chem, 2018)
